# Measured values published in ChEMBL document CHEMBL3244152, “Pivaloyl esters of N,N-dialkylated dopamine congeners. Central dopamine-receptor stimulating activity” (1978).
# Calls of active or inactive are those of the source. The rule behind the calls is not given here.
# Assays:
# [1] = system: Rattus norvegicus; assay: Effect on motor activity in reserpinized Sprague-Dawley rat assessed as stereotyped movements at 2 umolkg, sc measured every 5 mins for 2 hrs by motility meter method; assay type: functional, organism-based
# How it was run: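 Male Sprague-Dawley rats (200–350 g) given reserpine 10 mg/kg ip 6 h before testing. Drug dissolved in saline (0.9%), neutral pH, 10 mL/kg, injected sc in the neck. Each rat then placed alone in a test cage inside a motility meter. Counts were recorded per 5-min period for 2 h, with gross behavior watched through a mirror. Means, n = 4-5.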
# [2] = system: Rattus norvegicus; assay: Stimulation of dopamine receptor in sc dosed Sprague-Dawley rat assessed as reduction in Dopa accumulation in limbic forebrain by spectrofluorimetry; assay type: functional; conditions: Limbic system, read-out: ID50 (the source's name)
# How it was run: (§1)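 Pooled regions from two brains went to perchloric acid extraction, cation exchange and Dopa spectrofluorimetry. Dose giving 50% Dopa decrease came from least-squares double-reciprocal plots (1/% change vs 1/dose).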
# [3] = system: Rattus norvegicus; assay: Stimulation of dopamine receptor in sc dosed Sprague-Dawley rat assessed as reduction in Dopa accumulation in straitum by spectrofluorimetry; assay type: functional; conditions: read-out: ID50 (the source's name); how it was run: as §1
# [4] = system: Rattus norvegicus; assay: Effect on motor activity in reserpinized Sprague-Dawley rat assessed as stereotyped movements at 20 umolkg, sc measured every 5 mins for 2 hrs by motility meter method; assay type: functional, organism-based
# How it was run: (§2)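 Male Sprague-Dawley rats (200–350 g) were given reserpine 10 mg/kg ip 6 h before testing. Drug in 0.9% saline (neutral pH, 10 mL/kg) was given at 20 μmol/kg sc in the neck or 200 μmol/kg po by stomach tube. Rats were caged singly in motility meters at once, with counts recorded per 5-min period over 2 h; means n = 4-5.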
# [5] = system: Rattus norvegicus; assay: Effect on motor activity in reserpinized Sprague-Dawley rat assessed as stereotyped movements at 200 umolkg, po measured every 5 mins for 2 hrs by motility meter method; assay type: functional, organism-based; how it was run: as §2
# [6] = system: Rattus norvegicus; assay: Stimulation of dopamine receptor in Sprague-Dawley rat assessed as reduction in Dopa accumulation in at 1 mg/kg, sc by spectrofluorimetry; assay type: functional, organism-based; parameters: dose 1 mg/kg
# [7] = system: Rattus norvegicus; assay: Effect on motor activity in reserpinized Sprague-Dawley rat assessed as stereotyped movements at 20 umolkg, sc measured up to 10 mins by motility meter method; assay type: functional, organism-based; how it was run: as §2
SMILES,Activity [1],ED50 [2],ED50 [3],Activity [4],Activity [5],Activity [6],Activity [7]
CN1CCc2cccc3c2[C@H]1Cc1ccc(OC(=O)C(C)(C)C)c(OC(=O)C(C)(C)C)c1-3,Active,–,–,–,–,–,–
CCCN(CCC)CCc1cccc(O)c1,–,5.7 µmol/kg,1.8 µmol/kg,Active,inactive,–,–
CC(N)Cc1ccccc1 (configuration not stated),–,–,–,–,–,inactive,–
CCCN(CCC)CCc1ccc(OC(=O)C(C)(C)C)c(OC(=O)C(C)(C)C)c1,–,28 µmol/kg,33 µmol/kg,Active,inactive,–,–
CCCCN(CCCC)CCc1ccc(OC(=O)C(C)(C)C)c(OC(=O)C(C)(C)C)c1,–,> 180 µmol/kg,> 180 µmol/kg,inactive,inactive,–,–
CCCN(CCC)CCc1cccc(OC)c1,–,> 45 µmol/kg,> 45 µmol/kg,inactive,inactive,–,–
CCCN(CCC)CCc1cccc(OC(=O)C(C)(C)C)c1,–,2.7 µmol/kg,1.8 µmol/kg,Active,inactive,–,inactive
CN(C)CCc1ccc(OC(=O)C(C)(C)C)c(OC(=O)C(C)(C)C)c1,–,> 45 µmol/kg,> 45 µmol/kg,inactive,inactive,–,–
CCCN(CCC)CCc1ccc(O)c(O)c1,–,25 µmol/kg,20 µmol/kg,–,inactive,–,–
CCN(CC)CCc1ccc(OC(=O)C(C)(C)C)c(OC(=O)C(C)(C)C)c1,–,> 27 µmol/kg,> 27 µmol/kg,inactive,inactive,–,–
CN1CCc2cccc3c2[C@H]1Cc1ccc(O)c(O)c1-3 [APOMORPHINE],Active,0.23 µmol/kg,0.23 µmol/kg,–,–,–,–
